The test system of series [1] is RAW264.7. Description: Antiinflammatory activity against mouse RAW264.7 cells assessed as reduction of LPS-induced NO production after 24 hrs. Format: functional, cell-based. The settings on record: RAW264.7, 24 h. A digest of the protocol:
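RAW 264.7 murine macrophages were grown in DMEM with 10% FBS, penicillin and streptomycin at 37 °C under 5% CO2. Cells were seeded at 1 × 10^5 per well and given 1.0 μg/mL LPS (E. coli 0111:B4) with or without compound for 24 h at 37 °C. Supernatant NO was read by Griess reagent (10 min, room temperature, dark) at OD 540 nm against a sodium nitrite standard curve. Indomethacin was the positive control; three parallel runs, mean ± SD.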

Series [2] relates to RAW264.7. Description: Cytotoxicity against mouse RAW264.7 cells assessed as cell survival at 80 uM after 24 hrs by MTT assay. Format: cell-based. The settings on record: raw264.7, 24 h. An outline of the steps:
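Viability of RAW 264.7 murine macrophages was read by MTT assay. Cells were kept in DMEM with 10% FBS, 100 U/mL penicillin and 100 μg/mL streptomycin, humidified, 37 °C, 5% CO2.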

Molecules are shown by their SMILES.

Broadly, the IC50 is the midpoint of a concentration-inhibition curve. Turning to `COc1cc(OC)c2ccc(=O)oc2c1CC=C(C)C`, the IC50 with RAW264.7 [1] was found to be 33.1 µM. Also, in the series on RAW264.7 [2], the Activity result was “Non-toxic”.

As for `COc1cc(OC)c2ccc(=O)oc2c1CC(C)(C)C=O`, the IC50 with RAW264.7 [1] is 12.4 µM. In the series on RAW264.7 [2], the Activity entry was “Non-toxic”. For `COc1cc(OC)c2ccc(=O)oc2c1CC(C)(C)C(=O)O`, the IC50 in the series with RAW264.7 [1] was determined as 12.4 µM. In the series with RAW264.7 [2], the Activity entry is reported as “Non-toxic”.

On to `COc1cc(OC)c2ccc(=O)oc2c1CC(=O)C(C)C`, for which, in the series with RAW264.7 [1], the IC50 stood at 20.6 µM. The Activity result in the series on RAW264.7 [2] is “Non-toxic”. `C=C(C)/C=C/c1c(OC)cc(OC)c2ccc(=O)oc12`: the IC50 in the series on RAW264.7 [1] was determined as 12.4 µM. In addition, the Activity result in the series with RAW264.7 [2] is “Non-toxic”. For `COc1cc(OC)c2ccc(=O)oc2c1/C=C/C(C)C`, the IC50 in the series on RAW264.7 [1] was 20.5 µM. Moreover, in the series with RAW264.7 [2], the Activity result is recorded as “Non-toxic”. The like results for `CC(C)=CCc1cc2ccc(=O)oc2c2c1OC(C)(C)C=C2` were, in that order, 12.4 µM and “Non-toxic”. In the case of `C=C(C)/C=C\c1c(OC)cc(OC)c2ccc(=O)oc12`, the IC50 with RAW264.7 [1] was found to be 14.5 µM. The Activity entry in the series with RAW264.7 [2] is on record as “Non-toxic”. For the compound `C=C(C)[C@H](O)[C@H](OCC)c1c(OC)ccc2ccc(=O)oc12`, the IC50 with RAW264.7 [1] stood at 12.4 µM. Moreover, the Activity entry in the series on RAW264.7 [2] is “Non-toxic”. For `COc1cc(OC)c2ccc(=O)oc2c1C(=O)C(=O)C(C)C` the same measures were 12.4 µM and “Non-toxic”.

Consider `COc1ccc2ccc(=O)oc2c1C(=O)C(=O)C(C)C`, for which the Activity result with RAW264.7 [2] was “Non-toxic”. Regarding `COc1cc(OC)c2ccc(=O)oc2c1CC=O`, the IC50 with RAW264.7 [1] amounted to 13.8 µM. The Activity entry in the series with RAW264.7 [2] was “Non-toxic”.

As for `C=C(C)Cc1c(OC)cc(OC)c2ccc(=O)oc12`, the IC50 in the series on RAW264.7 [1] is 12.4 µM. The Activity entry in the series with RAW264.7 [2] was “Non-toxic”. The like results for `COc1cc(OC)c2ccc(=O)oc2c1C/C=C(\C)C=O` were, in that order, 28.3 µM and “Non-toxic”.

On to `CCOC(C)(C)[C@@H](O)Cc1c(OC)c(OC)c(OC)c2ccc(=O)oc12`, for which the IC50 in the series with RAW264.7 [1] came out at 34.2 µM. For the same compound, the Activity result in the series on RAW264.7 [2] is “Non-toxic”. The like results for `COc1c(OC)c(/C=C/C(C)(C)O)c2oc(=O)ccc2c1OC` were, in that order, 12.4 µM and “Non-toxic”. Take `COc1c(OC)c(CC=C(C)C)c2oc(=O)ccc2c1OC`: the IC50 in the series with RAW264.7 [1] came out at 12.4 µM. The Activity result in the series with RAW264.7 [2] was “Non-toxic”. As to `COc1cc2cc(COC(=O)CC(C)C)ccc2c2oc(=O)ccc12`, the IC50 in the series on RAW264.7 [1] is 9.1 µM. In the series on RAW264.7 [2], the Activity result is “Non-toxic”. For `COc1cc2cc(C)ccc2c2oc(=O)ccc12` the same measures were 12.4 µM and “Non-toxic”.

Take `COc1c(OC)c(CC(O)C(C)(C)O)c2oc(=O)ccc2c1OC` (centres undefined): in the series on RAW264.7 [1], the IC50 is 12.4 µM. For the same compound, the Activity result in the series with RAW264.7 [2] is “Non-toxic”. For `COc1cc(OC)c2ccc(=O)oc2c1C[C@@H](O)C(C)(C)O` the same measures were 12.4 µM and “Non-toxic”.

As to `C=C(C)[C@H](Cc1c(OC)ccc2ccc(=O)oc12)OO`, the IC50 in the series with RAW264.7 [1] turned out to be 12.4 µM. For the same compound, the Activity result with RAW264.7 [2] is “Non-toxic”.

Take `C=C(C)C(O)C(OCC)c1c(OC)ccc2ccc(=O)oc12` (centres undefined): the IC50 in the series on RAW264.7 [1] stood at 43.3 µM. For the same compound, in the series with RAW264.7 [2], the Activity entry is given as “Non-toxic”. Consider `C=C(C)[C@@H](O)Cc1c(OC)cc(OC)c2ccc(=O)oc12`, for which the IC50 with RAW264.7 [1] worked out at 12.4 µM. Moreover, the Activity result with RAW264.7 [2] is “Non-toxic”. For `COc1ccc2ccc(=O)oc2c1C(O)C(=O)C(C)C` (centres undefined) the same measures were 12.4 µM and “Non-toxic”. Turning to `COc1cc(OC)c2ccc(=O)oc2c1/C=C/C(C)=O`, the IC50 in the series on RAW264.7 [1] turned out to be 6 µM. For the same compound, in the series with RAW264.7 [2], the Activity entry is “Non-toxic”. Take `CCOC(C)(C)C(O)Cc1c(OC)cc(OC)c2ccc(=O)oc12` (centres undefined): in the series on RAW264.7 [1], the half-maximal inhibitory concentration (IC50) was found to be 31.9 µM. In addition, in the series on RAW264.7 [2], the Activity result is “Non-toxic”. The like results for `COc1cc2c(c3oc(=O)ccc13)C=CC(C)(C)O2` were, in that order, 12.4 µM and “Non-toxic”. For `C=C(C)[C@H](O)[C@H](O)c1c(OC)ccc2ccc(=O)oc12` (relative stereo) the same measures were 12.4 µM and “Non-toxic”.

Consider `COc1ccc2ccc(=O)oc2c1` [HERNIARIN], for which, in the series on RAW264.7 [1], the IC50 came out at 12.4 µM. The Activity result in the series on RAW264.7 [2] was “Non-toxic”. As for `COc1ccc2c(c1)c(CC(=O)O)c(C)n2C(=O)c1ccc(Cl)cc1` [INDOMETHACIN], the IC50 with RAW264.7 [1] was determined as 6.3 µM. For `COc1ccc2ccc(=O)oc2c1C(C=O)=C(C)C` [MURRALONGIN], the IC50 in the series on RAW264.7 [1] was determined as 12.4 µM. Further, the Activity result in the series with RAW264.7 [2] was “Non-toxic”. For `COc1ccc2ccc(=O)oc2c1CC=C(C)C` [OSTHOLE] the same measures were 12.4 µM and “Non-toxic”.

Source of the values: ChEMBL document CHEMBL3425424, “Anti-inflammatory coumarin and benzocoumarin derivatives from Murraya alata” (J Nat Prod, 2015).
